According to ChEMBL document CHEMBL1151170, “Mycobacterium tuberculosis growth inhibition by constituents of Sapium haematospermum” (J Nat Prod, 2004):
In brackets after ≈: the same amount, converted by molar mass.

Columns and labels:
[1] = system: Mycobacterium tuberculosis; experiment: Antitubercular activity against Mycobacterium tuberculosis H37Rv by microplate alamar blue assay; format: functional
Procedure, shortened: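 M. tuberculosis H37Rv (ATCC 27294) tested in the microplate Alamar Blue assay with fluorescence read-out. MIC taken as the lowest drug concentration giving ≥90% inhibition relative to untreated cultures.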

Vero = experiment: Cytotoxicity against african green monkey Vero cells; format: cell-based; conditions: Chlorocebus sabaeus
Procedure, shortened: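 Vero cells (ATCC CCL-81) tested in the CellTiter 96 aqueous nonradioactive cell proliferation assay. Maximum (100%) cytotoxicity set by lysing cells with sodium dodecyl sulfate. IC50 defined as the reciprocal dilution giving 50% inhibition of the Vero cells.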

[2] = Selectivity index, ratio of IC50 for african green monkey Vero cells to MIC for Mycobacterium tuberculosis H37Rv; format: functional
Procedure, shortened: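 Calculated as Vero IC50 (CellTiter 96 aqueous assay, ATCC CCL-81 cells) divided by the H37Rv MIC (microplate Alamar Blue, ≥90% inhibition relative to untreated cultures).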

SMILES: C[C@@H]1CC[C@]2(C(=O)O)CC[C@]3(C)C(=CC[C@@H]4[C@@]5(C)C[C@@H](O)[C@H](O)[C@@](C)(CO)[C@@H]5CC[C@]43C)[C@@H]2C1
- MIC [1]: > 128 µg/mL

SMILES: C=C(C)[C@@H]1CC[C@]2(C)CC[C@]3(C)[C@H](CC[C@@H]4[C@@]5(C)CC[C@H](O)C(C)(C)[C@@H]5CC[C@]43C)[C@@H]12 [LUPEOL]
- MIC [1]: > 128 µg/mL

SMILES: C=C[C@@]1(C)C=C2CC[C@H]3C(C)(C)C(=O)C[C@@H](O)[C@@]3(C)[C@H]2C[C@H]1O [LECHERONOL A]
- IC50 (Vero): 105 µg/mL (≈ 329 µM)
- Ratio [2]: 26.2
- MIC [1]: 4 µg/mL (≈ 12.6 µM)

SMILES: O=c1c(O[C@@H]2O[C@H](CO)[C@@H](O)[C@H](O)[C@H]2O)c(-c2ccc(O)c(O)c2)oc2cc(O)cc(O)c12 [ISOQUERCETIN]
- MIC [1]: 94 µg/mL (≈ 202 µM)

SMILES: O=c1c(O[C@@H]2O[C@H](CO)[C@@H](O)[C@H](O)[C@H]2O)c(-c2ccc(O)cc2)oc2cc(O)cc(O)c12 [ASTRAGALIN]
- MIC [1]: > 128 µg/mL

SMILES: O=C(c1c(O)cc(O)cc1O)[C@H](O)[C@H](O)c1cc(O)c(O)c(O)c1
- MIC [1]: > 128 µg/mL

SMILES: C=C[C@@]1(C)C=C2CC[C@@H]3[C@@](C)(CCC(=O)[C@@]3(C)CO)[C@H]2C[C@H]1O [LECHERONOL B]
- MIC [1]: 128 µg/mL (≈ 402 µM)

SMILES: CCCCCCCCCCCC(=O)O[C@H]1CC[C@]23C[C@]24CC[C@]2(C)[C@@H]([C@H](C)C/C=C/C(C)(C)O)CC[C@@]2(C)[C@@H]4CC[C@H]3C1(C)C
- MIC [1]: > 128 µg/mL

SMILES: C[C@H]1[C@H](C)CC[C@]2(C)CC[C@]3(C)C(=CC[C@@H]4[C@@]5(C)CC[C@@H](O)C(C)(C)[C@@H]5CC[C@]43C)[C@H]12
- MIC [1]: > 128 µg/mL

SMILES: CO[C@H]1/C=C/O[C@@]2(C)Oc3c(C)c(O)c4c(O)c(c(/C=N/N5CCN(C)CC5)c(O)c4c3C2=O)NC(=O)/C(C)=C\C=C\[C@H](C)[C@H](O)[C@@H](C)[C@@H](O)[C@@H](C)[C@H](OC(C)=O)[C@@H]1C [RIFAMPIN]
- MIC [1]: 0.06 µg/mL (≈ 0.0729 µM)

SMILES: CC1(C)CC[C@]2(C)CC[C@]3(C)C(=CC[C@@H]4[C@@]5(C)CC[C@H](O)C(C)(C)[C@@H]5CC[C@]43C)[C@@H]2C1 [beta-AMYRIN]
- MIC [1]: 64 µg/mL (≈ 150 µM)

SMILES: CC1(C)CC[C@]2(C)CC[C@]3(C)C(=CC[C@@H]4[C@@]5(C)CC[C@@H](O)C(C)(C)[C@@H]5CC[C@]43C)[C@@H]2C1
- IC50 (Vero): 127 µg/mL (≈ 298 µM)
- Ratio [2]: 10.4
- MIC [1]: 12.2 µg/mL (≈ 28.6 µM)

SMILES: C=C(C)[C@@H]1CC[C@]2(C)CC[C@]3(C)[C@H](CC[C@@H]4[C@@]5(C)CC[C@@H](O)C(C)(C)[C@@H]5CC[C@]43C)[C@@H]12
- IC50 (Vero): 127 µg/mL (≈ 298 µM)
- Ratio [2]: 10.4
- MIC [1]: 13.4 µg/mL (≈ 31.4 µM)

SMILES: CC(C)CCC[C@@H](C)[C@H]1CC[C@@]2(C)[C@@H]3CC[C@H]4C(C)(C)[C@@H](O)CC[C@@]45C[C@@]35CC[C@]12C [CYCLOARTANOL]
- IC50 (Vero): 102 µg/mL (≈ 239 µM)
- Ratio [2]: 12.8
- MIC [1]: 8 µg/mL (≈ 18.7 µM)
